Measurements taken from ChEMBL document CHEMBL4513216, “Probing the Open Global Health Chemical Diversity Library for Multistage-Active Starting Points for Next-Generation Antimalarials” (ACS Infect Dis, 2020).

test: Toxicity liver stage against HepG2, at 10uM; format: cell-based; set-up: test concentration 10 uM, cell line HepG2-A16-CD81EGFP; conditions: human, HepG2-A16-CD81EGFP cells; read-out: INHIBITION
How it was run: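 Uninfected HepG2-A16-CD81EGFP cells, 3 × 10^3 per well, 1536-well, plated on prespotted compound at 10 μM final, parasite-free screening media added to match infected plates; puromycin 10 μM positive, DMSO 0.5% negative; run in parallel with 48 h PbLuc assay at 37 °C, 5% CO2; viability by CellTiter-Glo luminescence, normalized to controls.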

SMILES	cytotoxicity at 10 µM [%]
CC(Cc1ccco1)NC(=O)Nc1ccc(S(C)(=O)=O)nc1 (stereo unspecified)	3.95
Cc1ccc(S(=O)(=O)NC[C@H]2OC[C@@H](NCc3ccccn3)[C@@H]2O)cc1	-52.5
Nc1ncncc1-c1noc([C@@H]2CCCN2CCCc2ccccc2)n1	1.58
COc1c[nH]c(C(=O)N2CCN(c3cccc(Cl)c3)CC2)cc1=O	-1
O=c1cc2c(nn1CN1CCN(c3ccccc3)CC1)CCCC2	-9.58
CCN1CCCC1CNC(=O)Cc1c(C)n[nH]c1-c1ccc(F)cc1 (stereo unspecified)	-3.02
O=C(CSc1nc2c(cnn2CCO)c(=O)[nH]1)NC1CCCCC1	-8.07
COCCNC(=O)c1ccnn1-c1ccc2ccccn12	8.28
COc1cccc(-c2cnc3n2CCC32CCN(S(C)(=O)=O)CC2)c1	-2.2
O=C(C1CC(F)(F)C1)N1CC[C@H]2OCC[C@@]2(COCC2CC2)C1	-3.09
Cc1ccccc1C(=O)N1C[C@@H]2C[C@@H](C)O[C@@H]2C1	0.995
Cc1cc(NC(=O)CC2(Cn3cnnn3)CCCCC2)nn1C	10.4
Cc1cc(C)cc(OCn2ccc(C(=O)O)n2)c1	6.06
O=C(c1n[nH]cc1Cl)N1CCOCC1	9.02
CCn1nc(C)c2nc(C)nc(NCCCn3cccn3)c21	2.38
CCn1ccc(NC(=O)CCc2c(C)noc2C)n1	7.16
CC(CN(C)C)Nc1nc(O)cc(Cc2ccccc2F)n1 (stereo unspecified)	13.2
O[C@@H]1C[C@H]2CN(Cc3ccsc3)[C@@H](Cc3ccccc3)CN2C1	-2.13
CCC1c2ccc(C)n2CCN1C(=O)Cn1cnc2sc(C)cc2c1=O (stereo unspecified)	6.09
CN(C)Cc1cnc(C2CN(C(=O)c3ccccc3Cl)CCO2)[nH]1 (stereo unspecified)	1.07
Cc1cc(O)cc(C2CCCN2C(=O)c2ccncc2)n1 (stereo unspecified)	8.16
Fc1ccc(Oc2nccnc2C2CCN(C3CCOCC3)CC2)cc1	-2.5
COc1cc(C2Nc3cc(Cl)ccc3C3=NCCN32)cc(OC)c1OC (stereo unspecified)	-24.8

SMILES	cytotoxicity at 10 µM [%]
CCC(=O)N1CCC(c2nc(O)c3c(n2)CN(C2CCCCC2)CC3)C1 (stereo unspecified)	-15.7
CCn1cc(CN2CCC(O)(Cn3ccc4ncccc43)CC2)cn1	-16.3
CC(=O)N1CCC(C(=O)c2cc(C)cnc2N)CC1	-0.0531
O=C(c1ccc(Cl)cc1)N1CC2(CCNC2)OCc2ccccc21 (stereo unspecified)	9.9
O=C(c1cc(Cl)c[nH]1)N(CCCO)Cc1cccnc1	7.48
O=C(c1ccc(-c2cccs2)cc1F)N1CCN(CCO)CC1	-47.3
CC(=O)Nc1nc(COc2nc(C)no2)cs1	-16.6
CCCn1ccnc1SCC(=O)NC(Cc1ccccc1)C(C)=O (stereo unspecified)	-9.58
O=S(=O)(NCCCn1cccn1)c1ccc2c(c1)CCC2	-4.59
CN(Cc1ccco1)C(=O)CN1C(=O)c2cc(Cl)c(Cl)cc2C1=O	1.11
COCc1noc(Cn2c(C3CC3)nc3ccccc32)n1	13.2
N#CC1(NC(=O)COC(=O)Cc2cc(Cl)c3c(c2)OCCO3)CCCC1	0.935
CCc1nsc(N2CCCN(CC(=O)N(C)C3CC3)CC2)n1	-9.43
O=C(NCCNS(=O)(=O)c1cccc(Cl)c1)C1CCCO1 (stereo unspecified)	11.5
CCc1ccc(C(COC)NC(=O)c2ccc(C(N)=O)cc2)o1 (stereo unspecified)	-2.65
Cc1cc(C(=O)NCC2(N(C)C)CCCC2)c(C)n1-c1cccnc1	-8.41
Cc1ncsc1C(=O)NC1CCN(c2ncccc2C#N)CC1	2.68
CCc1ccc(C(C)NC(=O)CCc2nc(-c3nnc[nH]3)no2)cc1 (stereo unspecified)	-1.98
CC(C)c1nccn1C1CCCN(C(=O)c2ccc(=O)n(C)n2)C1 (stereo unspecified)	7.8
COC(=O)N1CCN(Cc2ccccc2C(C)(C)C#N)CC1	-3.53
CN(Cc1nnc(C2CC2)n1C)C1CCN(CCS(C)(=O)=O)C1 (stereo unspecified)	0.918
CC(NC(=O)Cn1ccnc1)c1ccc(OCC2CC2)c(F)c1 (stereo unspecified)	0.99
Cc1cc(C(=O)N2CCCN(Cc3cnn(C(C)C)c3)CC2)no1	0.243

SMILES	cytotoxicity at 10 µM [%]
FC(F)(F)Sc1ccc(NCc2nnc(C3CC3)o2)cc1	5.69
COCCCn1ccc(NCc2cnc(C(C)(C)C)s2)n1	5.91
Cc1cnn(-c2cccc(N3CCCCC3)n2)c1	0.247
O=C(CCS(=O)(=O)C1CCCC1)NCCc1cccnc1	6.86
CN(CCN1CCOCC1)S(=O)(=O)CC1CCCC1	10.2
CC1COCCN1Cc1noc(C(C)(C)C)n1 (stereo unspecified)	5.67
CN1CCN(c2ccccc2NC(=O)NCC[S+](C)[O-])CC1 (stereo unspecified)	-2.41
Cc1cccc2c1NC(c1cnc(C3CCC3)s1)NC2=O (stereo unspecified)	5.11
CO[C@H]1CN(C(=O)OC(C)(C)C)CC1NCc1cc[nH]c1 (stereo partly specified)	-46.6
COCCOCCCNC(=O)c1cc(Cl)cc2cccnc12	32.6
Cc1cccc2c(CCNS(=O)(=O)C3CCOC3)c[nH]c12 (stereo unspecified)	12.7
Fc1cccc(CCN(c2ccc3nnnn3n2)C2CC2)c1	4.21
CC(c1ccccc1F)N1CCN(C(=O)Cc2ccncc2)CC1 (stereo unspecified)	-2.94
Cc1cc(CN2CCCC(C)(CO)C2)ccc1F (stereo unspecified)	-20.4
CC(C)N(C)Cc1cnc2n1CCN(C(=O)c1cccs1)C2	-74.2
O=C(NCc1ccccc1)N1CCn2c(Cn3cccn3)cnc2C1	-71
CN(C)C(=O)N1CCC2(CC1)C(c1cnn(C)c1)CC(=O)N2C (stereo unspecified)	-78.2
Cc1occc1C(=O)N1CCn2c(COCC3CC3)cnc2C1C (stereo unspecified)	7.02
CC1c2ncc(COCC3CC3)n2CCN1C(=O)c1ccnn1C (stereo unspecified)	4.68
Cn1cc(-c2nnn3c2COC(CNCc2ccncc2)C3)cn1 (stereo unspecified)	0.887
Cc1nc(CN(C)CC2CCCN(CCc3ccc(Cl)cc3)C2)n(C)n1 (stereo unspecified)	4.44
C1CCC(c2nc3c(c(N4CCN5CCCC5C4)n2)CCNCC3)C1 (stereo unspecified)	-1.1
CN(C)C(=O)c1ccc(C2CCCN2C(=O)c2ccccc2N(C)C)s1 (stereo unspecified)	18.5

SMILES	cytotoxicity at 10 µM [%]
Cc1cccc(C(=O)N2CCCCC2c2nc3cc(F)ccc3[nH]2)n1 (stereo unspecified)	-1.99
CCc1cnc(NCc2nc(COC)no2)nc1	7.36
COc1ccccc1OC1CN(c2ccncc2)C1	-2.76
Cc1nccc(N[C@H]2CN(CCS(C)(=O)=O)C[C@@H]2C2CC2)n1	0.34
O=C(Cc1ccc2c(c1)OCO2)N1CCN(c2ccccc2Cl)C(=O)C1	-0.874
Cc1nc2c(c(N3CCC(CN4CCCC4=O)CC3)n1)CCNCC2	8.64
O=C1NCC(CN2CCc3onc(-c4ccc(C(F)(F)F)cc4)c3C2)O1 (stereo unspecified)	2.02
CCn1c(N)nc2cc(C(=O)NCCc3ccccc3F)cnc21	-1.83
CCN1CCN(C(=O)CCC2CCN(C(C)CCC(=O)OC)CC2)CC1 (stereo unspecified)	0.9
COCc1nnc(C(=O)N2CCC(N3CCCCC3)CC2)o1	10.2
O[C@@H]1CN(c2nc3ccccc3o2)CC[C@H]1c1ccc2c(c1)OCO2	5.36
CC(=O)N[C@@H]1CN(Cc2nc3ccccc3[nH]2)C[C@H]1c1ccc(C)o1	2.75
CN(C)CC1(O)CCN(C(=O)Cc2ccc(Cl)c(Cl)c2)C1 (stereo unspecified)	-4
Cc1cc(C(=O)N2CCC(n3cc(CO)nn3)CC2)ccc1F	-4.73
COC(=O)c1cccc(S(=O)(=O)NC(=O)COC2CCCCC2)c1	-10.1
Cc1nc(C)n(CC2CCCN(Cc3cccc4c3OCCO4)C2)n1 (stereo unspecified)	-5.23
Cc1ccc(C)c(NS(=O)(=O)c2cc3c(c(C(=O)O)c2)OCCO3)c1	-0.882
N#Cc1cccc(NC(=O)CCn2nc(-c3cccs3)oc2=O)c1	-2
Cc1cnn(CC2CCCCN2C(=O)c2ccccc2-n2cccn2)c1 (stereo unspecified)	-8.4
Cc1cnn(CC2CCCCN2C(=O)c2ccc3[nH]c(=O)[nH]c3c2)c1 (stereo unspecified)	5.8
CC(NC(=O)CNCCn1cccn1)c1ccc2c(c1)CCCC2 (stereo unspecified)	-11.4
FC(F)(F)COCCN1CCN(c2ccc3nncn3n2)CC1	-7.77
O=C(NCc1cc[nH]n1)N1CCN(c2ccccc2Cl)CC1	-2.82

SMILES	cytotoxicity at 10 µM [%]
COc1ccc(C(=O)N(Cc2cnn(C)c2)C(C)C)cc1Br	-9.02
c1cnnc(N2CCCC2CNCc2ccsc2)c1 (stereo unspecified)	-8.9
Cc1ccc(C)c(OC2CCN(C(=O)c3ccc(C)[nH]c3=O)CC2)c1	2.87
Cc1cccc(-c2noc(CN3CCCC(Cn4cncn4)C3)n2)c1 (stereo unspecified)	-3.51
COc1ccc(C(=O)N2CCCCC2Cn2cccn2)c(F)c1 (stereo unspecified)	-5.38
CC(C)N1CCC(CNCc2c[nH]nc2C(C)(C)C)C1 (stereo unspecified)	-2.16
O=C(c1cnc(C2CC2)s1)N1CCCC(n2cccn2)C1 (stereo unspecified)	-13.9
CCc1nc(CNC(C)Cn2cccn2)cs1 (stereo unspecified)	-4.67
CC(C)N(C(=O)Cn1c(-c2ccco2)cc2cccnc21)C(C)C	-4.32
Cc1ccc(OCCCSC2=NCCN2)cc1	-9.66
CCCC(N)CNS(=O)(=O)Cc1cccc(C#N)c1 (stereo unspecified)	6.13
COc1ccc([C@@H]2CN(Cc3ccncc3)C[C@H]2c2cc[nH]n2)cc1	-4.96
Cc1ccc(CN2CCOC3(CCN(C(=O)C4CCOC4)CC3)C2)cc1 (stereo unspecified)	0.933
CN(C)C(=O)NC1COC2(CCN(Cc3ccc(Cl)c(F)c3)CC2)C1 (stereo unspecified)	-76.4
COCCNC(=O)[C@@]12CCO[C@@H]1CCN(Cc1c(C)noc1C)C2	-2.45
Cc1ccc(C(=O)N2CCn3c(COCC4CC4)cnc3C2C)nc1 (stereo unspecified)	3.58
CN(C)C(=O)[C@@H]1CC[C@@H]2[C@@H](CCN2Cc2ccccn2)O1	-3.55
CSc1ccc(C(=O)N2C[C@@H]3CC[C@H]2CN(Cc2ccccc2)C3)cc1	-5.49
C=c1nc(NC)sc1=C1NC(c2c(C)ncc3c2CCNC3)=NO1	1.67
